Results: ChEMBL document CHEMBL3585281, “Antibacterial Labdane Diterpenoids from Vitex vestita” (2015)

Tests used:
Assay type in all cases: functional
[1] = tested on: Bacillus cereus; test: Antibacterial activity against Bacillus cereus CIP 6624 after 18 hrs by agar dilution method; conditions: CIP 6624, 18 h
In short: (§1)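 Agar-dilution MIC against Gram-positive strains. Compounds in DMSO, geometric dilutions giving final 100−0.75 mg/L in Mueller Hinton agar. Strains grown 18 h at 37 °C in trypticase soy broth, diluted in sterile water, spotted by Steers inoculator (about 1000 UFC/spot). Plates incubated 18 h at 37 °C; DMSO blank; ofloxacin positive control. MIC = lowest concentration with no visible growth.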

[2] = tested on: Bacillus cereus; test: Antibacterial activity against Bacillus cereus N190 after 18 hrs by agar dilution method; conditions: N190, 18 h; in short: as §1
[3] = tested on: Bacillus cereus; test: Antibacterial activity against Bacillus cereus N258 after 18 hrs by agar dilution method; conditions: N258, 18 h; in short: as §1
[4] = tested on: Bacillus cereus; test: Antibacterial activity against Bacillus cereus N349 after 18 hrs by agar dilution method; conditions: N349, 18 h; in short: as §1
[5] = tested on: Bacillus spizizenii; test: Antibacterial activity against Bacillus subtilis ATCC 6633 after 18 hrs by agar dilution method; conditions: ATCC 6633, 18 h; in short: as §1
[6] = tested on: Corynebacterium striatum; test: Antibacterial activity against Corynebacterium striatum N840 after 18 hrs by agar dilution method; conditions: N840, 18 h; in short: as §1
[7] = tested on: Enterococcus avium; test: Antibacterial activity against Enterococcus avium CIP 104053 after 18 hrs by agar dilution method; conditions: CIP 104053, 18 h; in short: as §1
[8] = tested on: Enterococcus casseliflavus; test: Antibacterial activity against Enterococcus casseliflavus N487 after 18 hrs by agar dilution method; conditions: N487, 18 h; in short: as §1
[9] = tested on: Enterococcus casseliflavus; test: Antibacterial activity against Enterococcus casseliflavus CIP 103018 after 18 hrs by agar dilution method; conditions: CIP 103018, 18 h; in short: as §1
[10] = tested on: Enterococcus durans; test: Antibacterial activity against Enterococcus durans CIP 104999 after 18 hrs by agar dilution method; conditions: CIP 104999, 18 h; in short: as §1
[11] = tested on: Enterococcus faecalis; test: Antibacterial activity against Enterococcus faecalis CIP 103214 after 18 hrs by agar dilution method; conditions: CIP 103214, 18 h; in short: as §1
[12] = tested on: Enterococcus faecalis; test: Antibacterial activity against Enterococcus faecalis CIP 104676 after 18 hrs by agar dilution method; conditions: CIP 104676, 18 h; in short: as §1
[13] = tested on: Enterococcus faecalis; test: Antibacterial activity against Enterococcus faecalis N491 after 18 hrs by agar dilution method; conditions: N491, 18 h; in short: as §1
[14] = tested on: Enterococcus faecalis; test: Antibacterial activity against Enterococcus faecalis N518 after 18 hrs by agar dilution method; conditions: N518, 18 h; in short: as §1
[15] = tested on: Enterococcus faecalis; test: Antibacterial activity against Enterococcus faecalis N520 after 18 hrs by agar dilution method; conditions: N520, 18 h; in short: as §1
[16] = tested on: Enterococcus faecium; test: Antibacterial activity against Enterococcus faecium CIP 103014 after 18 hrs by agar dilution method; conditions: CIP 103014, 18 h; in short: as §1
[17] = tested on: Enterococcus faecium; test: Antibacterial activity against Enterococcus faecium CIP 107387 after 18 hrs by agar dilution method; conditions: CIP 107387, 18 h; in short: as §1
[18] = tested on: Enterococcus faecium; test: Antibacterial activity against Enterococcus faecium N490 after 18 hrs by agar dilution method; conditions: N490, 18 h; in short: as §1
[19] = tested on: Enterococcus faecium; test: Antibacterial activity against Enterococcus faecium N507 after 18 hrs by agar dilution method; conditions: N507, 18 h; in short: as §1
[20] = tested on: Enterococcus faecium; test: Antibacterial activity against Enterococcus faecium N733 after 18 hrs by agar dilution method; conditions: N733, 18 h; in short: as §1
[21] = tested on: Enterococcus faecium; test: Antibacterial activity against Enterococcus faecium N823 after 18 hrs by agar dilution method; conditions: N823, 18 h; in short: as §1
[22] = tested on: Enterococcus gallinarum; test: Antibacterial activity against Enterococcus gallinarum CIP 105985 after 18 hrs by agar dilution method; conditions: CIP 105985, 18 h; in short: as §1
[23] = tested on: Enterococcus gallinarum; test: Antibacterial activity against Enterococcus gallinarum N489 after 18 hrs by agar dilution method; conditions: N489, 18 h; in short: as §1
[24] = tested on: Enterococcus gallinarum; test: Antibacterial activity against Enterococcus gallinarum N492 after 18 hrs by agar dilution method; conditions: N492, 18 h; in short: as §1
[25] = tested on: Enterococcus hirae; test: Antibacterial activity against Enterococcus hirae CIP 5855 after 18 hrs by agar dilution method; conditions: CIP 5855, 18 h; in short: as §1
[26] = tested on: Listeria innocua; test: Antibacterial activity against Listeria innocua E044 after 18 hrs by agar dilution method; conditions: E044, 18 h; in short: as §1
[27] = tested on: Listeria monocytogenes; test: Antibacterial activity against Listeria monocytogenes CIP 103575 after 18 hrs by agar dilution method; conditions: CIP 103575, 18 h; in short: as §1
[28] = tested on: Listeria monocytogenes; test: Antibacterial activity against Listeria monocytogenes N783 after 18 hrs by agar dilution method; conditions: N783, 18 h; in short: as §1
[29] = tested on: Listeria monocytogenes; test: Antibacterial activity against Listeria monocytogenes N836 after 18 hrs by agar dilution method; conditions: N836, 18 h; in short: as §1
[30] = tested on: Listeria monocytogenes; test: Antibacterial activity against Listeria monocytogenes N851 after 18 hrs by agar dilution method; conditions: N851, 18 h; in short: as §1
[31] = tested on: Staphylococcus aureus; test: Antibacterial activity against Staphylococcus aureus ATCC 25923 after 18 hrs by agar dilution method; conditions: ATCC 25923, 18 h; in short: as §1
[32] = tested on: Staphylococcus aureus; test: Antibacterial activity against Staphylococcus aureus ATCC 9144 oxford after 18 hrs by agar dilution method; in short: as §1
[33] = tested on: Staphylococcus aureus; test: Antibacterial activity against Staphylococcus aureus CIP 483 after 18 hrs by agar dilution method; conditions: CIP 483, 18 h; in short: as §1
[34] = tested on: Staphylococcus aureus; test: Antibacterial activity against Staphylococcus aureus CIP 53154 after 18 hrs by agar dilution method; conditions: CIP 53154, 18 h; in short: as §1
[35] = tested on: Staphylococcus aureus; test: Antibacterial activity against Staphylococcus aureus CIP 53156 after 18 hrs by agar dilution method; conditions: CIP 53156, 18 h; in short: as §1
[36] = tested on: Staphylococcus aureus; test: Antibacterial activity against Staphylococcus aureus CIP 5710 after 18 hrs by agar dilution method; conditions: CIP 5710, 18 h; in short: as §1
[37] = tested on: Staphylococcus aureus; test: Antibacterial activity against Staphylococcus aureus CIP 7625 after 18 hrs by agar dilution method; conditions: CIP 7625, 18 h; in short: as §1
[38] = tested on: Staphylococcus aureus; test: Antibacterial activity against Staphylococcus aureus CRBIP 2121 after 18 hrs by agar dilution method; conditions: CRBIP 2121, 18 h; in short: as §1
[39] = tested on: Staphylococcus epidermidis; test: Antibacterial activity against Staphylococcus epidermidis CIP 53124 after 18 hrs by agar dilution method; conditions: CIP 53124, 18 h; in short: as §1
[40] = tested on: Staphylococcus haemolyticus; test: Antibacterial activity against Staphylococcus haemolyticus CIP 8156 after 18 hrs by agar dilution method; conditions: CIP 8156, 18 h; in short: as §1
[41] = tested on: Staphylococcus intermedius; test: Antibacterial activity against Staphylococcus intermedius N987 after 18 hrs by agar dilution method; conditions: N987, 18 h; in short: as §1
[42] = tested on: Staphylococcus lugdunensis; test: Antibacterial activity against Staphylococcus lugdunensis ATCC 43809 after 18 hrs by agar dilution method; conditions: ATCC 43809, 18 h; in short: as §1
[43] = tested on: Staphylococcus saprophyticus; test: Antibacterial activity against Staphylococcus saprophyticus CIP 76125 after 18 hrs by agar dilution method; conditions: CIP 76125, 18 h; in short: as §1
[44] = tested on: Staphylococcus saprophyticus; test: Antibacterial activity against Staphylococcus saprophyticus E260 after 18 hrs by agar dilution method; conditions: E260, 18 h; in short: as §1
[45] = tested on: Mammaliicoccus sciuri; test: Antibacterial activity against Staphylococcus sciuri N993 after 18 hrs by agar dilution method; conditions: N993, 18 h; in short: as §1
[46] = tested on: Streptococcus agalactiae; test: Antibacterial activity against Streptococcus agalactiae CIP 103227 after 18 hrs by agar dilution method; conditions: ATCC 13813, 18 h; in short: as §1

Measured: MIC

O=C(N[C@H](CO)[C@H](O)c1ccc([N+](=O)[O-])cc1)C(Cl)Cl [CHLORAMPHENICOL]
50 µM: [6]
6 µM: [1] | [2] | [3] | [4] | [39] | [40]
3 µM: [46]
25 µM: [8] | [9] | [11] | [14] | [16] | [19] | [21] | [24] | [27] | [30] | [31] | [37] | [41] | [43] | [44]
200 µM: [12] | [15]
12 µM: all other assays above
